What all share (format): ADME, organism-based
What all share (conditions): in vivo

A short description of data set [1]: Observed AUC (0-7 hrs) in CD-1 mouse at 10 mg/kg, ip by LC-MS/MS analysis. More on the design: time < 7 hr, route intraperitoneal, dose 10 mg/kg.
Data set [2] can be described thus: Cmax in CD-1 mouse at 10 mg/kg, ip upto 7 hrs by LC-MS/MS analysis. More on the design: route intraperitoneal, dose 10 mg/kg, time <=7. The gist of the method: (§1)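 Female CD-1 mice, single dose of 10 mg/kg i.p. or 20 mg/kg p.o., in 20% DMSO/50% PEG-400/30% PBS. Blood was sampled at 0.5, 2, 4 and 7 h and plasma assayed by LC-MS/MS (ESI positive MRM). Parameters are noncompartmental, mean of N=3.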

Data set [3] can be described thus: Observed AUC (0-7 hrs) in CD-1 mouse at 20 mg/kg, po by LC-MS/MS analysis. Also on record: time < 7 hr, route oral, dose 20 mg/kg.
The nature of data set [4]: Cmax in CD-1 mouse at 20 mg/kg, po upto 7 hrs by LC-MS/MS analysis. More on the design: route oral, dose 20 mg/kg, time <=7. In outline:
as §1

With `CC(Sc1nc2c(cnn2C)c(=O)n1-c1ccccc1)c1ccccc1` (stereo not drawn), the AUC in data set [1] came to 4.9 µM·h; in data set [3] it was 3.9 µM·h. For the same compound, the values for the Cmax in data set [2] and in data set [4] were 2.3 µM and 0.8 µM, respectively.

In data set [1], `C[C@@H](Sc1nc2c(cnn2C)c(=O)n1-c1ccccc1)c1ccccc1` displayed an AUC of 0.7 µM·h. The compound also showed a Cmax in data set [2] of 0.3 µM.

Take `CC(Sc1nc2nn(C3COC3)cc2c(=O)n1-c1ccccc1)c1ccccc1` (stereo not drawn): the AUC in data set [1] came out at 19.5 µM·h. The compound further came in with a Cmax in data set [2] of 7.9 µM.

Regarding `CC(Sc1nc2nn(C3COC3)cc2c(=O)n1-c1ccccc1)c1ccccn1` (stereo not drawn), the maximum concentration (Cmax) in data set [2] worked out at 3.3 µM; in data set [4], 3.9 µM.

Regarding `CC(Sc1nc2nn(C3(C)COC3)cc2c(=O)n1-c1ccccc1)c1ccccc1` (stereo not drawn), the AUC in data set [1] turned out to be 23 µM·h; in data set [3] it was 23.3 µM·h. In addition, the Cmax in data set [2] and in data set [4] was 7 µM throughout.

Regarding `CC(Sc1nc2c(cnn2C)c(=O)n1-c1ccccc1)c1ccccn1` (stereo not drawn), the values for the AUC in data set [1] and in data set [3] were 7.9 µM·h and 17.4 µM·h, respectively. Further, the Cmax in data set [2] is 3.9 µM; in data set [4] it was 7.3 µM.

The values are drawn from ChEMBL document CHEMBL4811219 (Eur J Med Chem, 2021).
